Experiment [1] addresses Histamine H2 receptor (Rattus norvegicus) (UniProt P25102). The experiment can be described thus: In vivo antagonist activity against histamine H2-receptor in lumen-perfused stomach of atropinized (1 mg/kg) anesthetized rat gastric secretion at 256 ug/kg; -ve. The format is functional, organism-based.
The target in experiment [2] is Histamine H2 receptor (Cavia porcellus) (UniProt P47747). Kind of experiment: Antagonist activity was measured for histamine H2-receptor in guinea pig atrium; 486 uM/L. As to conditions: Cardiac atrium. The format is functional, tissue-based. Put shortly:
(§1)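 Guinea pig right atrium in vitro, propranolol (0.5 μM) present. Test compounds given up to 486 μM against histamine (0.2–781 μM). Any active compound was run at three dose levels (five observations).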

Experiment [3] addresses Histamine H1 receptor (Cavia porcellus) (UniProt P31389). Kind of experiment: In vitro agonist activity against histamine H1-receptor in guinea pig ileum in the presence of atropine (0.5 uM) relative to histamine. In kind it is functional, tissue-based. Put shortly: (§2)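 Isolated guinea pig ileum contraction with atropine (0.5 μM). Agonism tested up to 781 μM (0.1% histamine). Relative activity came from cumulative dose–response curves; one compound was run as a 2+2 parallel assay.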

Experiment [4] has as its target Histamine H2 receptor (Cavia porcellus) (UniProt P47747). Kind of experiment: Agonist activity was measured for histamine H2-receptor in guinea pig atrium; -ve; <0.1% of histamine (781 uM/L). The format is functional, tissue-based. To be noted: Cardiac atrium.
The target of experiment [5] is Histamine H2 receptor (Rattus norvegicus) (UniProt P25102). The experiment can be described thus: In vivo agonist activity against histamine H2-receptor in lumen-perfused stomach of atropinized (1 mg/kg) anesthetized rat gastric secretion. In kind it is functional, organism-based. The gist of the method: (§3)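 Urethane-anesthetized rat, atropinized (1 mg kg⁻¹), lumen-perfused stomach, acid output. Single intravenous doses of compound matched against histamine doses (0.5–1 μM kg⁻¹). Potency relative to histamine compared on peak responses.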

For experiment [6] the target is unchanged. The experiment can be described thus: In vivo antagonist activity against histamine H2-receptor in lumen-perfused stomach of atropinized (1 mg/kg) anesthetized rat gastric secretion at 187 ug/kg; weak inhibition. In kind it is functional, organism-based. To be noted: filed as antagonist.
Experiment [7] has as its target Histamine H2 receptor (Cavia porcellus) (UniProt P47747). The experiment can be described thus: Agonist activity was measured for histamine H2-receptor in guinea pig atrium. In kind it is functional, tissue-based. To be noted: Cardiac atrium.
For experiment [8], the target named is Histamine H1 receptor (Cavia porcellus) (UniProt P31389). The experiment can be described thus: In vitro agonist activity against histamine H1-receptor in guinea pig ileum in the presence of atropine (0.5 uM) relative to histamine. In kind it is functional, tissue-based. The gist of the method:
as §2

Experiment [9] deals with Histamine H2 receptor (Cavia porcellus) (UniProt P47747). The experiment can be described thus: Antagonist activity was measured for histamine H2-receptor in guinea pig atrium; -ve. The format is functional, tissue-based. To be noted: Cardiac atrium. The gist of the method: as §1
Experiment [10] has as its target Histamine H2 receptor (Rattus norvegicus) (UniProt P25102). Kind of experiment: In vivo agonist activity against histamine H2-receptor in lumen-perfused stomach of atropinized (1 mg/kg) anesthetized rat gastric secretion at 187 ug/kg; -ve. In kind it is functional, organism-based. Put shortly: as §3
Experiment [11] has the same target. Kind of experiment: In vivo antagonist activity against histamine H2-receptor in lumen-perfused stomach of atropinized (1 mg/kg) anesthetized rat gastric secretion at 128 ug/kg; -ve. The format is functional, organism-based.
Experiment [12] has the same target. The experiment can be described thus: In vivo agonist activity against histamine H2-receptor in lumen-perfused stomach of atropinized (1 mg/kg) anesthetized rat gastric secretion at 256 ug/kg; -ve. In kind it is functional, organism-based. Put shortly:
as §3

The target of experiment [13] is Histamine H1 receptor (Cavia porcellus) (UniProt P31389). Kind of experiment: In vitro antagonist activity against histamine H1-receptor in guinea pig ileum in the presence of atropine (0.5 uM). In kind it is functional, tissue-based. Put shortly: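 Isolated guinea pig ileum with atropine (0.5 μM) present. Antagonism measured against histamine (0.1–109 μM)-stimulated contraction. Cumulative dose–response curves plotted for active compounds at three dose levels (nine observations).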

The target is the same in experiment [14]. The experiment can be described thus: In vitro agonist activity against histamine H1-receptor in guinea pig ileum in the presence of atropine (0.5 uM) relative to histamine; -ve; <0.1% of histamine (781 uM/L). The format is functional, tissue-based. The gist of the method:
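Isolated guinea pig ileum with atropine (0.5 μM) present. Agonist activity assayed up to 781 μM (0.1% histamine). Activity relative to histamine taken from cumulative dose–response curves. A 2+2 parallel assay was run for one compound.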

Experiment [15] has the same target. The experiment can be described thus: In vitro antagonist activity against histamine H1-receptor in guinea pig ileum in the presence of atropine (0.5 uM). In kind it is functional, tissue-based. The gist of the method: (§4)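 Guinea pig ileum in vitro with atropine (0.5 μM) present. Compounds tested against histamine-stimulated contraction (histamine 0.1–109 μM). Cumulative dose–response curves plotted for active compounds at three dose levels (nine observations); pA2 derived.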

The target in experiment [16] is Histamine H2 receptor (Cavia porcellus) (UniProt P47747). Kind of experiment: Agonist activity was measured for histamine H2-receptor in guinea pig atrium. In kind it is functional, tissue-based. As to conditions: Cardiac atrium.
The target of experiment [17] is Histamine H2 receptor (Rattus norvegicus) (UniProt P25102). The experiment can be described thus: In vivo antagonist activity against histamine H2-receptor in lumen-perfused stomach of atropinized (1 mg/kg) anesthetized rat gastric secretion at 512 ug/kg; -ve. The format is functional, organism-based.
For experiment [18] the target is unchanged. Kind of experiment: In vivo agonist activity against histamine H2-receptor in lumen-perfused stomach of atropinized (1 mg/kg) anesthetized rat gastric secretion at 512 ug/kg; -ve. In kind it is functional, organism-based. Put shortly: as §3
The target of experiment [19] is Histamine H2 receptor (Cavia porcellus) (UniProt P47747). The experiment can be described thus: Antagonist activity was measured for histamine H2-receptor in guinea pig atrium. The format is functional, tissue-based. As to conditions: Cardiac atrium. The gist of the method:
as §1

Experiment [20] deals with Histamine H1 receptor (Cavia porcellus) (UniProt P31389). Kind of experiment: In vitro antagonist activity against histamine H1 receptor in guinea pig ileum in the presence of atropine (0.5 uM). In kind it is functional, tissue-based. Put shortly:
as §4

Experiment [21] has as its target Histamine H2 receptor (Rattus norvegicus) (UniProt P25102). The experiment can be described thus: In vivo agonist activity against histamine H2-receptor in lumen-perfused stomach of atropinized (1 mg/kg) anesthetized rat gastric secretion at 128 ug/kg; -ve. In kind it is functional, organism-based. The gist of the method:
as §3

For experiment [22], the target named is Histamine H1 receptor (Cavia porcellus) (UniProt P31389). Kind of experiment: In vitro agonist activity against histamine H1 receptor in guinea pig ileum in the presence of atropine (0.5 uM) relative to histamine; -ve; <0.1% of histamine (781 uM/L). In kind it is functional, tissue-based. Put shortly:
as §2

In experiment [23] the target is Histamine H2 receptor (Cavia porcellus) (UniProt P47747). The experiment can be described thus: Antagonist activity was measured for histamine H2-receptor in guinea pig atrium; -ve; 486 uM/L. The format is functional, tissue-based. As to conditions: Cardiac atrium. Put shortly: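 Isolated guinea pig right atrium with propranolol (0.5 μM) present. Compounds tested as antagonists against histamine (0.2–781 μM) at up to 486 μM. Active compounds run at three dose levels (five observations).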

The target of experiment [24] is Histamine H2 receptor (Rattus norvegicus) (UniProt P25102). The experiment can be described thus: In vivo agonist activity against histamine H2-receptor in lumen-perfused stomach of atropinized (1 mg/kg) anesthetized rat gastric secretion at 64 ug/kg; -ve. The format is functional, organism-based. The gist of the method:
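In vivo, urethane-anaesthetised rat given atropine (1 mg kg⁻¹), lumen-perfused stomach, acid secretion as read-out. Compounds given intravenously as single doses and matched against single histamine doses (0.5–1 μM kg⁻¹).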

Each structure is given as a SMILES string. Activity calls are given as the source filed them. The calls are words filed in the database; no cut-off is given here.

Sequence of Histamine H2 receptor (Cavia porcellus) (P47747 whole entry, the tested form may be a part): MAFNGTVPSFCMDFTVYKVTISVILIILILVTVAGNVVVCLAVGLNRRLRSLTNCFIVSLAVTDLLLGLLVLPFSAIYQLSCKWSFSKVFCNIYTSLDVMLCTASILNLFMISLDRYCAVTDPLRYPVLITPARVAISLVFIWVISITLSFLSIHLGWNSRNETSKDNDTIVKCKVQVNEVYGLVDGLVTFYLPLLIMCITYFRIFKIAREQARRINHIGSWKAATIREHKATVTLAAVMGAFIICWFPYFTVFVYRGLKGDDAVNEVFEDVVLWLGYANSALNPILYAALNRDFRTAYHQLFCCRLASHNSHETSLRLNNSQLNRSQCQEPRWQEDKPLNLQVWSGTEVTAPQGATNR
Sequence of Histamine H1 receptor (Cavia porcellus) (P31389 whole entry): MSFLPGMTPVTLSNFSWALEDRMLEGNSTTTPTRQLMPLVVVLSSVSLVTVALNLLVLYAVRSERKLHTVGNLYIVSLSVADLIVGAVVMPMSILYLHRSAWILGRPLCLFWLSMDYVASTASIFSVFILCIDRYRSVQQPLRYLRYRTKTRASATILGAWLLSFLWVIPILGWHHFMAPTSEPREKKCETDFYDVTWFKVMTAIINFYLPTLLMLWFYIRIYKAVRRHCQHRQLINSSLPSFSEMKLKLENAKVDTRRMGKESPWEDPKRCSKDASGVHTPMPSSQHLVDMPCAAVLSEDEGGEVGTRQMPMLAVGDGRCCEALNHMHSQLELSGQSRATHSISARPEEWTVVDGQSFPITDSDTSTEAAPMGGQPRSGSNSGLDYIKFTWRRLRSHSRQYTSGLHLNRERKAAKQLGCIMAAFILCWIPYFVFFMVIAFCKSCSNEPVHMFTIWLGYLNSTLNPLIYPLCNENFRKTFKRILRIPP
Sequence of Histamine H2 receptor (Rattus norvegicus) (P25102 whole entry, the tested form may be a part): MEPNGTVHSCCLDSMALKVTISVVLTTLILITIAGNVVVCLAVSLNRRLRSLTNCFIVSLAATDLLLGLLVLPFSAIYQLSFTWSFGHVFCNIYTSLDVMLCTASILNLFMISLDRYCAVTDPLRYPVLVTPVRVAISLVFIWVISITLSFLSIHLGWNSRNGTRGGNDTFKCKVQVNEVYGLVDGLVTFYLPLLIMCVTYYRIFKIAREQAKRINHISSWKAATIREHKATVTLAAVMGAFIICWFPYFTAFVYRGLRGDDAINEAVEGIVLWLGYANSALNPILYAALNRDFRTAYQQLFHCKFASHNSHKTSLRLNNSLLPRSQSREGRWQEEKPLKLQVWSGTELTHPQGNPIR

As for `NCCc1cn(Cc2ccccc2)cn1`, the Antagonist activity result in experiment [1] was “inactive”. In [2], this molecule yielded an Antagonist activity below 3.3. The Agonist activity in [3] turned out to be 0.4; in experiment [5], 3. Also, the Agonist activity entry in [4] was “inactive”.

As to `c1ccc(CNCCc2c[nH]cn2)cc1`, the values for the Antagonist activity in experiment [2] and in [6] were below 3.3 and “Partial antagonist”, respectively. Moreover, the Agonist activity in experiment [5] came to 0.5; in experiment [7] it was 0.7; in experiment [8], 0.4.

The molecule `NCCc1c[nH]c(Cc2ccccc2)n1` displayed an Antagonist activity in [9] below 3.3. Moreover, in experiment [3], the Agonist activity is 2.3. Moreover, the Agonist activity entry in experiment [4] and in experiment [10] was “inactive” in each case. Moreover, the Antagonist activity result in experiment [11] was “inactive”.

For the molecule `NCCc1cncn1Cc1ccccc1`, the Agonist activity entry in experiment [12], in [4] and in experiment [14] was “inactive” in each case. Further, the Antagonist activity in [2] was below 3.3; in experiment [13], 3.6 pA2. Besides, the Antagonist activity result in [11] was “inactive”.

With `NCC(Cc1ccccc1)c1c[nH]cn1` (centres undefined), the Antagonist activity in experiment [15] was 4 pA2; in experiment [2], below 3.3. Besides, the Agonist activity in [16] was determined as 1; in experiment [8], 0.1. Also, the Antagonist activity entry in [17] was “inactive”. Besides, the Agonist activity entry in experiment [18] was “inactive”.

As to `NCCc1ncn(Cc2ccccc2)c1Cc1ccccc1`, the values for the Antagonist activity in experiment [19] and in experiment [20] were 4.35 and 4.7 pA2, respectively. Also, the Agonist activity entry in experiment [21], in experiment [22] and in experiment [4] was “inactive” each time. For the same molecule, the Antagonist activity result in experiment [11] was “inactive”.

As to `NCCc1[nH]cnc1Cc1ccccc1`, the Antagonist activity in experiment [23] was below 3.3; in experiment [13] it was 4.4 pA2. The Agonist activity result in experiment [4], in experiment [24] and in [14] was “inactive” throughout. Besides, the Antagonist activity result in [11] is “inactive”.

The record behind these values is ChEMBL document CHEMBL1122180, “Potential histamine H2-receptor antagonists. 4. Benzylhistamines” (J Med Chem, 1982).
